Legend:
Assay type in all cases: ADME
[1] = biological target: T1, Cytochrome P450 1B1 (Homo sapiens, UniProt Q16678); assay: Inhibition of human recombinant CYP1B1 by spectrophotometry based 7-ethoxyresorufin O-deethylation enzyme assay
T1 sequence (Q16678 whole entry): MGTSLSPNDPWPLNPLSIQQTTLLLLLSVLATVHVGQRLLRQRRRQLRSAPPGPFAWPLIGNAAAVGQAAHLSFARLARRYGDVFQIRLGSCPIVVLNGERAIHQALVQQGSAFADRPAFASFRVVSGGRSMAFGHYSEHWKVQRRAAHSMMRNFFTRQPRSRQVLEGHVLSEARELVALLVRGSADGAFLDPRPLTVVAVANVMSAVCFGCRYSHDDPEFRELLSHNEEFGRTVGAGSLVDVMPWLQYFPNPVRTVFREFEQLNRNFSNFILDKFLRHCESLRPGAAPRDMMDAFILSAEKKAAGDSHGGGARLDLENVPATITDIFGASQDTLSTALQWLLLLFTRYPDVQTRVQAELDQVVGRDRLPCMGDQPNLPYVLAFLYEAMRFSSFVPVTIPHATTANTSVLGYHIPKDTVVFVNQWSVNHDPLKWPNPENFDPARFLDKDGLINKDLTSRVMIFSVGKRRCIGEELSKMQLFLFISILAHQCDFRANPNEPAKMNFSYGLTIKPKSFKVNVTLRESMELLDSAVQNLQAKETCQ
In short: (§1)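 EROD assay: fresh DMSO solutions of test compound over various concentrations with 2 µM 7-ethoxyresorufin, 1.3 mM NADP+, 3.3 mM glucose-6-phosphate, 0.5 U/ml G6PDH, 3.3 mM MgCl2 in 100 mM potassium phosphate pH 7.4. Started with enzyme (1.25 pmol CYP1A1, or 5 pmol CYP1A2 or CYP1B1), 37 °C, 15 min. Resorufin fluorescence (ex 550/em 585) against resorufin standard. IC50 read graphically from % of control activity; three parallel experiments.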

[2] = system: CYP1A2 / CYP1A1; assay: Selectivity ratio, ratio of IC50 for human recombinant CYP1A2 to IC50 for human recombinant CYP1A1; settings: recombinant CYP1A2 and recombinant CYP1A1, read-out: Ratio IC50
[3] = system: CYP1A2 / CYP1B1; assay: Selectivity ratio, ratio of IC50 for human recombinant CYP1A2 to IC50 for human recombinant CYP1B1; settings: recombinant CYP1A2 and recombinant CYP1B1, read-out: Ratio IC50
[4] = biological target: T2, Cytochrome P450 1A2 (Homo sapiens, UniProt P05177); assay: Inhibition of human recombinant CYP1A2 by spectrophotometry based 7-ethoxyresorufin O-deethylation enzyme assay; in short: as §1
T2 sequence (P05177 whole entry): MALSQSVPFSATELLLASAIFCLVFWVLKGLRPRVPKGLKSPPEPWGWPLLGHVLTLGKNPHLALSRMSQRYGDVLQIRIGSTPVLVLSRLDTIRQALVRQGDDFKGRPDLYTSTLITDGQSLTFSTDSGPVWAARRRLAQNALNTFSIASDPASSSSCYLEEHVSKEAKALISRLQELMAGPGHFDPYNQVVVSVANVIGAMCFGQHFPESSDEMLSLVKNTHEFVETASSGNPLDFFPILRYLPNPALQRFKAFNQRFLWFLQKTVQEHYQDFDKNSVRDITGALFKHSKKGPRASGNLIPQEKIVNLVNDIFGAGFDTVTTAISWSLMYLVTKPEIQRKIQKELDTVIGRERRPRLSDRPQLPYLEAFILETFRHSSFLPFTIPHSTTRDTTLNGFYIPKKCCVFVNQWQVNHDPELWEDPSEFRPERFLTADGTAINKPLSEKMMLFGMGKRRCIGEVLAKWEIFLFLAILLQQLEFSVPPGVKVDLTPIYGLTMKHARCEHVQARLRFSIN

[5] = biological target: T3, Cytochrome P450 1A1 (Homo sapiens, UniProt P04798); assay: Inhibition of human recombinant CYP1A1 by spectrophotometry based 7-ethoxyresorufin O-deethylation enzyme assay; in short: as §1
T3 sequence (P04798 whole entry): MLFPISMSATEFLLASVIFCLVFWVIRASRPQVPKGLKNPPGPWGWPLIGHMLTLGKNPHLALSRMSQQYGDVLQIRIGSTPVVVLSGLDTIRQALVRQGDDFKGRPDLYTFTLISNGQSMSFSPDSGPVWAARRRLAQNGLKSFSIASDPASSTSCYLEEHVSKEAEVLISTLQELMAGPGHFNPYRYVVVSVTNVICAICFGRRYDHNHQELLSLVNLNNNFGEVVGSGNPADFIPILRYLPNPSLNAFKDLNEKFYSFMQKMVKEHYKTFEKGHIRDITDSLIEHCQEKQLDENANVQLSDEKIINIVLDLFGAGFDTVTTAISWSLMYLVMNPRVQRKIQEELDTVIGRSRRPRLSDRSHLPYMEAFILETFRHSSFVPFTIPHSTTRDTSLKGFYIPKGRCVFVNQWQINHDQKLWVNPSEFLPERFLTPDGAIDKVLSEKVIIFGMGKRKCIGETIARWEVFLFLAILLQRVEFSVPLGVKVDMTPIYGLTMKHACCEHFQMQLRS

[6] = biological target: T2, Cytochrome P450 1A2; assay: Activity of human recombinant CYP1A2 assessed as NADPH oxidation level per pmol of CYP1A2 level at 10 uM by spectrophotometry; settings: recombinant enzyme
In short: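 NADPH oxidation by human recombinant CYP1A2 (5 pmol/ml) in Tris buffer pH 7.4 with stilbene at 1–50 µM. Reaction started with 0.2 mM NADPH, 37 °C, 3 min. Absorbance at 340 nm read every 15 s; NADPH oxidized calculated with extinction coefficient 6.22 mM-1 cm-1.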

Row | SMILES | IC50 [1] [nM] | IC50 [4] [nM] | IC50 [5] [nM] | Activity [6] [µM/min] | selectivity ratio [2] | selectivity ratio [3]
1 | COc1ccccc1/C=C/c1ccc(SC)cc1 | 300 | 7500 | 1000 | < 0.3 | 7.5 | 25
2 | COc1cc(OC)c(/C=C/c2ccc(SC)cc2)c(OC)c1 | 500 | 6500 | 400 | < 0.3 | 16.3 | 17
3 | COc1cc(/C=C/c2ccc(SC)cc2)cc(OC)c1 | 1500 | 5000 | 1400 | < 0.3 | 3.6 | 3.3
4 | COc1ccc(OC)c(/C=C/c2ccc(SC)cc2)c1 | 1100 | 39500 | 3800 | < 0.3 | 10.4 | 35.9
5 | COc1cc(/C=C/c2ccc(SC)cc2)cc(OC)c1OC | 2600 | 7000 | 3600 | 2.22 | 1.9 | 2.7
6 | COc1ccc(/C=C/c2ccc(SC)cc2)c(OC)c1OC | 1000 | > 50000 | 900 | < 0.6 | > 55.5 | > 50
7 | COc1cccc(/C=C/c2ccc(SC)cc2)c1 | 500 | 11500 | 1100 | < 0.3 | 10.5 | 23
8 | COc1ccc(/C=C/c2ccc(SC)cc2)c(OC)c1 | 2000 | 8100 | 2400 | < 0.3 | 3.4 | 4.1

Now from value to compound, other results behind:

Row | IC50 [1] [nM] | IC50 [4] [nM] | IC50 [5] [nM] | Activity [6] [µM/min] | SMILES | selectivity ratio [2] | selectivity ratio [3]
9 | 900 | 15000 | 800 | 2.91 | COc1cc(OC)c(OC)cc1/C=C/c1ccc(SC)cc1 | 18.7 | 16.7
10 | 300 | 14500 | 1000 | – | CSc1ccc(/C=C/c2ccccc2Cl)cc1 | 14.5 | 48.3
11 | 5500 | 23000 | 28000 | < 0.3 | COc1ccc(/C=C/c2ccc(SC)cc2)cc1 | 0.8 | 4.2
12 | 1100 | 22000 | 1800 | < 0.3 | COc1cccc(/C=C/c2ccc(SC)cc2)c1OC | 12.2 | 20

Reference: ChEMBL document CHEMBL2069293, “Design, synthesis and evaluation of the inhibitory selectivity of novel trans-resveratrol analogues on human recombinant CYP1A1, CYP1A2 and CYP1B1” (Bioorg Med Chem, 2012)
